Measurements from ChEMBL document CHEMBL4477183, “Antimicrobial Peptide from the Wild Bee Hylaeus signatus Venom and Its Analogues: Structure-Activity Study and Synergistic Effect with Antibiotics” (J Nat Prod, 2016).
Converted amounts (≈) assume the structure as drawn. The source made the active and inactive calls. The calls are words filed in the database; no cut-off is given here.

Columns and labels:
Pseudomonas aeruginosa [1] = assay: Induction of cell permeabilization in Pseudomonas aeruginosa assessed as propidium iodide uptake at 4 uM after 10 mins; format: functional, organism-based
Staphylococcus aureus [2] = assay: Antimicrobial activity against Staphylococcus aureus clinical isolates from Liberec regional hospital assessed as reduction in bacterial growth after 20 hrs by […]; format: functional
In short: (§1)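 Broth microdilution in LB (YPG for C. albicans) with 2-fold serial dilutions, final 0.1–100 μM. Mid-log cells grown 3–5 h at 37 °C were added at about 5 × 10^5 cfu/mL, then incubated 20 h at 37 °C with shaking. A540 was read every 15 min to build growth curves. Medium with cells served as growth control; at least three runs in duplicate.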

Staphylococcus aureus [3] = assay: Antimicrobial activity against Staphylococcus aureus clinical isolates from university hospital in Motol assessed as reduction in bacterial growth after 20 hrs by drop diffusion test; format: functional
Escherichia coli = assay: Antimicrobial activity against Escherichia coli assessed as reduction in bacterial growth after 20 hrs by […]; format: functional; in short: as §1
Pseudomonas aeruginosa [4] = assay: Antimicrobial activity against Pseudomonas aeruginosa 5482 assessed as reduction in bacterial growth after 20 hrs […]; format: functional; conditions: Pseudomonas aeruginosa, 5482, 20 h; in short: as §1
Pseudomonas aeruginosa [5] = assay: Antimicrobial activity against Pseudomonas aeruginosa clinical isolates assessed as reduction in bacterial growth after 20 hrs by […]; format: functional; in short: as §1
[6] = Hemolytic activity in human type RBC after 1 hr; format: ADME, cell-based, Erythrocyte; conditions: red blood cells (erythrocytes), read-out: LC50
In short: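 Peptides at 2.5–400 μM were incubated with a 4% suspension of human erythrocytes in physiological solution for 1 h at 37 °C, then centrifuged at 250g for 5 min; supernatant A540 was read. Saline-treated cells gave 0% lysis and 0.2% Triton X-100 gave 100%. LC50 is the concentration lysing 50% of cells; duplicates in at least two independent experiments.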

Candida albicans = assay: Antifungal activity against Candida albicans assessed as reduction in fungal growth after 20 hrs by […]; format: functional; in short: as §1
Micrococcus luteus = assay: Antimicrobial activity against Micrococcus luteus assessed as reduction in bacterial growth after 20 hrs by […]; format: functional; in short: as §1
Bacillus subtilis = assay: Antimicrobial activity against Bacillus subtilis assessed as reduction in bacterial growth after 20 hrs by […]; format: functional; in short: as §1
Staphylococcus aureus [7] = assay: Antimicrobial activity against Staphylococcus aureus clinical isolates assessed as FIC index in presence of amoxicillin after 20 hrs by drop diffusion test; format: functional
Pseudomonas aeruginosa [8] = assay: Antimicrobial activity against Pseudomonas aeruginosa clinical isolates assessed as FIC index in presence of tetracycline after 20 hrs by drop diffusion test; format: functional
Pseudomonas aeruginosa [9] = assay: Antimicrobial activity against Pseudomonas aeruginosa clinical isolates assessed as FIC index in presence of rifampicin after 20 hrs by drop diffusion test; format: functional
Pseudomonas aeruginosa [10] = assay: Induction of cell permeabilization in Pseudomonas aeruginosa assessed as propidium iodide uptake at 5 to 10 uM after 10 mins; format: functional, organism-based
In short: (§2)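 Mid-log P. aeruginosa was washed twice and resuspended in PBS (pH 7) at 10^8 cfu/mL with propidium iodide at 10 μg/mL. Peptide was added by 2-fold serial dilution in PBS (0.625–20 μM), with PBS as blank and octenidine dihydrochloride (4 μM final) as positive control. Plates were kept at 37 °C in the dark for 120 min, reading fluorescence (ex 544/em 620 nm) every minute. Means of at least three measurements.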

Pseudomonas aeruginosa [11] = assay: Bactericidal activity against Pseudomonas aeruginosa assessed as reduction in bacterial count at 24 uM after 60 mins by time kill assay; format: functional
In short: (§3)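 P. aeruginosa inoculum about 5 × 10^5 cfu/mL in LB mixed 1:1 with LB alone or LB containing test agent at final 8, 24, 80 or 20 μM. Incubation was at 37 °C with shaking for 4 h. Aliquots taken at 0–240 min were serially diluted in 0.9% NaCl and plated on LB agar overnight at 37 °C. Viable cfu/mL were counted; means of four independent measurements.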

Pseudomonas aeruginosa [12] = assay: Ratio of MIC for Pseudomonas aeruginosa to PC50 for induction of permeabilization in Pseudomonas aeruginosa; format: functional
In short: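 PC50: washed 10^8 cfu/mL cells in PBS pH 7 with PI 10 μg/mL, peptide 0.31–80 μM, 90 min at 37 °C dark, fluorescence 544/620 nm as % of 4 μM octenidine, interpolated from log-concentration curve.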

Pseudomonas aeruginosa [13] = assay: Induction of cell permeabilization in Pseudomonas aeruginosa assessed as propidium iodide uptake 10 to 100 mins; format: functional, organism-based; in short: as §2
Pseudomonas aeruginosa [14] = assay: Antimicrobial activity against Pseudomonas aeruginosa assessed as induction of cell integrity break down at 30 uM after 60 mins by TEM analysis; format: functional, organism-based
In short: (§4)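 P. aeruginosa at 10^8 cfu/mL was exposed to peptide at 30 or 150 μM for 60 min, with untreated cells as control. Cells were centrifuged, washed twice in 0.9% NaCl and adsorbed 5–10 min on Parlodion-carbon-coated copper grids. They were negatively stained 30–40 s with 0.25% phosphotungstic acid (pH 7.3) plus 0.01% BSA, air-dried and imaged by TEM.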

Staphylococcus aureus [15] = assay: Antimicrobial activity against Staphylococcus aureus 6271 assessed as reduction in bacterial growth after 20 hrs by broth microdilution assay; conditions: Staphylococcus aureus, 6271, 20 h
[16] = test system: Staphylococcus epidermidis; assay: Antimicrobial activity against Staphylococcus epidermidis assessed as reduction in bacterial growth after 20 hrs by broth microdilution assay
Pseudomonas aeruginosa [17] = assay: Bactericidal activity against Pseudomonas aeruginosa assessed as reduction in bacterial count at 8 uM after 60 mins by time kill assay; format: functional
In short: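 Time-kill: P. aeruginosa (final about 5 × 10^5 cfu/mL) in LB with peptide (8 μM) or medium control was incubated 4 h at 37 °C with shaking. Samples were taken at 0–240 min, serially diluted in 0.9% NaCl and plated on LB agar overnight at 37 °C. Viable counts are given as cfu/mL; means of four independent measurements.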

Pseudomonas aeruginosa [18] = assay: Antimicrobial activity against Pseudomonas aeruginosa assessed as disruption of cell envelope at 30 uM after 60 mins by negative staining based TEM analysis; format: functional, organism-based; in short: as §4
Pseudomonas aeruginosa [19] = assay: Antimicrobial activity against Pseudomonas aeruginosa assessed as compact cell levels at 30 uM after 60 mins by negative staining based TEM analysis; format: functional; in short: as §4
Pseudomonas aeruginosa [20] = assay: Antimicrobial activity against Pseudomonas aeruginosa assessed as detached cell envelope at 30 uM after 60 mins by negative staining based TEM analysis; format: functional, organism-based; in short: as §4
Pseudomonas aeruginosa [21] = assay: Antimicrobial activity against Pseudomonas aeruginosa assessed as flagella attachment level at 30 uM after 60 mins by negative staining based TEM analysis; format: functional, organism-based; in short: as §4
Pseudomonas aeruginosa [22] = assay: Antimicrobial activity against Pseudomonas aeruginosa assessed as cell damage at 150 uM after 60 mins by negative staining based TEM analysis; format: functional, organism-based; in short: as §4
Pseudomonas aeruginosa [23] = assay: Antimicrobial activity against Pseudomonas aeruginosa assessed as cell envelope detachment at 150 uM after 60 mins by negative staining based TEM analysis; format: functional, organism-based; in short: as §4
Pseudomonas aeruginosa [24] = assay: Antimicrobial activity against Pseudomonas aeruginosa assessed as flagella detachment at 150 uM after 60 mins by negative staining based TEM analysis; format: functional, organism-based; in short: as §4
Pseudomonas aeruginosa [25] = assay: Antimicrobial activity against Pseudomonas aeruginosa assessed as induction of inner bacterial content leakage at 30 uM after 60 mins by TEM analysis; format: functional, organism-based; in short: as §4
Staphylococcus aureus [26] = assay: Antimicrobial activity against Staphylococcus aureus clinical isolates from Liberec regional hospital assessed as reduction in bacterial growth after 20 hrs by broth microdilution assay
Pseudomonas aeruginosa [27] = assay: Bacteriostatic activity against Pseudomonas aeruginosa assessed as induction of bacteria killing at 80 uM after 60 mins by time kill assay; format: functional, organism-based
In short: (§5)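 P. aeruginosa grown at 37 °C with shaking to mid-log phase, then diluted in fresh LB to about 5 × 10^5 cfu/mL. This inoculum was mixed 1:1 with LB containing the agent and shaken at 37 °C for 4 h. Samples were taken at 0–240 min, serially diluted in 0.9% NaCl and plated on LB agar overnight at 37 °C; viable counts are given as cfu/mL. LB-only growth control; means of four independent runs, SEM.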

Pseudomonas aeruginosa [28] = assay: Bacteriostatic activity against Pseudomonas aeruginosa assessed as induction of bacteria killing at 80 uM after 3 hrs by time kill assay; format: functional, organism-based; in short: as §5
Pseudomonas aeruginosa [29] = assay: Bactericidal activity against Pseudomonas aeruginosa assessed as induction of bacteria killing at 20 uM after 4 hrs by time kill assay; format: functional, organism-based; in short: as §5
Pseudomonas aeruginosa [30] = assay: Bactericidal activity against Pseudomonas aeruginosa assessed as reduction in bacterial count at 20 uM after 4 hrs by time kill assay; format: functional; in short: as §3

Compound | MIC (Staphylococcus aureus [3]) [µM] | MIC (Escherichia coli) [µM] | MIC (Pseudomonas aeruginosa [4]) [µM] | MIC (Pseudomonas aeruginosa [5]) [µM] | HC50 at 1 h [6] [µM] | MIC (Candida albicans) [µM] | MIC (Micrococcus luteus) [µM] | MIC (Bacillus subtilis) [µM] | fractional inhibitory concentration index (FICI) (Staphylococcus aureus [7]) | fractional inhibitory concentration index (FICI) (Pseudomonas aeruginosa [8]) | fractional inhibitory concentration index (FICI) (Pseudomonas aeruginosa [9]) | Ratio (Pseudomonas aeruginosa [12]) | Activity (Pseudomonas aeruginosa [13]) | Activity (Pseudomonas aeruginosa [14]) | MIC (Staphylococcus aureus [15]) [µM] | MIC [16] [µM] | MIC (Staphylococcus aureus [26]) [µM] | also measured
CCCCCCCCN=c1ccn(CCCCCCCCCCn2ccc(=NCCCCCCCC)cc2)cc1 |  |  |  |  |  |  |  |  |  |  |  |  |  |  |  |  |  | Activity (Pseudomonas aeruginosa [1]): Active
H-GIWSSLLKKLKKIIAK-NH2 | 5.3 | 1.6 | 6.3 | 21 | 165 | 16 | ≤ 3 | ≤ 7 | 0.4 | 0.35 | 0.27 | 30 | Dose-dependent effect | Dose-dependent effect | 20 | 1.5 |  | MIC (Staphylococcus aureus [2]): 4.6 µM; Activity (Pseudomonas aeruginosa [10]): Active; fold change (FC) (Pseudomonas aeruginosa [11]): 2
H-GIMSSLMKKLKKIIAK-NH2 | 23 | 9 | 5 | 7.4 | > 400 | 5.2 | ≤ 3 | ≤ 7 | 0.33 | 0.65 | 0.43 |  | Active | Active | 32 | 1.9 | 7.6 | fold change (FC) (Pseudomonas aeruginosa [17]): 2; Activity (Pseudomonas aeruginosa [18]): Active; Activity (Pseudomonas aeruginosa [19]): 60%; Activity (Pseudomonas aeruginosa [20]): Active; Activity (Pseudomonas aeruginosa [21]): Active; Activity (Pseudomonas aeruginosa [22]): Active; Activity (Pseudomonas aeruginosa [23]): Active; Activity (Pseudomonas aeruginosa [24]): Active; Activity (Pseudomonas aeruginosa [25]): Active
CN(C)[C@@H]1C(O)=C(C(N)=O)C(=O)[C@@]2(O)C(O)=C3C(=O)c4c(O)cccc4[C@@](C)(O)[C@H]3C[C@@H]12 [TETRACYCLINE] | 2 (≈ 0.889 µg/mL) | 2.7 (≈ 1.2 µg/mL) | 29 (≈ 12.9 µg/mL) | 70 (≈ 31.1 µg/mL) | > 200 |  |  |  |  |  |  |  |  |  | 0.9 (≈ 0.4 µg/mL) | > 100 | 1.1 (≈ 0.489 µg/mL) | Activity (Pseudomonas aeruginosa [27]): inactive; Activity (Pseudomonas aeruginosa [28]): Active
CO[C@H]1/C=C/O[C@@]2(C)Oc3c(C)c(O)c4c(O)c(c(/C=N/N5CCN(C)CC5)c(O)c4c3C2=O)NC(=O)/C(C)=C\C=C\[C@H](C)[C@H](O)[C@@H](C)[C@@H](O)[C@@H](C)[C@H](OC(C)=O)[C@@H]1C [RIFAMPIN] | < 0.1 | 10 (≈ 8.23 µg/mL) | 27 (≈ 22.2 µg/mL) | 19 (≈ 15.6 µg/mL) |  |  |  |  |  |  |  |  |  |  | < 0.1 | < 0.1 | < 0.1 | Activity (Pseudomonas aeruginosa [29]): Active; fold change (FC) (Pseudomonas aeruginosa [30]): 3
H-GILSSLWKKLKKWIAK-NH2 | 2 | 2.5 | 13 | 24 | 57 | 13 | ≤ 3 | ≤ 7 | 0.58 | 0.42 | 0.29 | 19 |  |  | 2.5 | 1.6 | 1.8 | 
